Tests used:
[1] = folding enthalpy; higher = less favourable; fluorescence melt of hairpins on a sequencing array, two-state fit; settings: sodium 0.088 M
Procedure, shortened: (§1)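 To match UV melts, fitted temperatures were raised by 9.35 °C. These fits were bootstrapped two-state models that gave melting temperature and folding enthalpy, combined by inverse variance over four replicates. The input was normalised Cy3 fluorescence of library hairpins with annealed Cy3 and quencher oligos on a sequenced MiSeq flow cell, imaged in 50 mM Na-HEPES pH 8.0, 25 mM NaCl in 2.5 °C steps up to 60 °C.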

[2] = melting temperature; fluorescence melt of hairpins on a sequencing array, two-state fit, raised by 9.35 °C to match UV melts; settings: sodium 0.088 M
Procedure, shortened: as §1

Sequence | folding enthalpy [1] [kcal/mol] | Tm [2] [°C]
GGTTACGAAAGTAAACC ((((((....))).))) | -24.2 | 48.8
GTTGCTCGAAAGAGGAAC (((.(((....))).))) | -38.2 | 53.9
CAGCAGAAATGCTG (((((....))))) | -25.6 | 53
GGTATTGGAAACAATATC (.(((((....))))).) | -24.9 | 37.1
GATCTGTGCGCAGATC ((((((....)))))) | -47.1 | 57
AATTGGAAACAATT (((((....))))) | -11.3 | 31.6
GGATTGCGAAAGCATTCC (((.(((....))).))) | -36.2 | 52.8
GTAGACGGAAACATCTAC (((((.(....).))))) | -21 | 31
GCATGGCGAAAGCAATGC ((((.((....)).)))) | -30.6 | 64.8
GTCCTTGGAAACAGGGAC ((((.((....)).)))) | -33 | 46.4
GCGTCGACACGC ((((....)))) | -21.5 | 51.7
GCTGGTACGAAAGTAAGC (((..(((....)))))) | -16.2 | 34.2
GATCTATTTATAGATC ((((((....)))))) | -48.6 | 51.8
GTGCACGAAAGTGGGCAC ((((((....)))..))) | -22.6 | 52.6
GTCGGCGGAAACGCCAAC ((.((((....)))).)) | -12.7 | 48.2
GCGACGGGAAACCATCGC ((((.((....)).)))) | -45.5 | 51.4
GCGTGTGGAAACGTACGC ((((..(....)..)))) | -32.9 | 50.1
GGATTGTCGAAAGACTCC (((..(((....)))))) | -16 | 30.9
GCGTGGGGAAACCCGCGC (((.(((....))).))) | -44.8 | 69
GAACGCGAAAGCGATTC ((((((....))).))) | -14.1 | 45.7
GATTCGGGAAACCGAGTC ((.((((....)))).)) | -28 | 46.7
GGACGTGGAAACACATCC (((.(((....))).))) | -25.9 | 41.1
CGAGGACGGAAACGTTCG (((..(((....)))))) | -19.8 | 43.1

Sequence | folding enthalpy [1] [kcal/mol] | Tm [2] [°C]
GATCTGGTGCAGATC ((((((...)))))) | -31.1 | 49.5
GCAGTGCGAAAGCGCAGC ((.(.((....)).).)) | -14.2 | 62.3
GTACTGCGAAAGCAATAC (((.(((....))).))) | -21.6 | 37.4
GATCTTGGTAAAGATC ((((((....)))))) | -41.3 | 53.5
GGTAGTGGAAACATTACC ((((.((....)).)))) | -34.3 | 41.6
GGTCGGAAACGACC (((((....))))) | -32.3 | 68
GTAATACCGAAAGGTTAC (((..(((....)))))) | -14.6 | 31.5
GTGTGAGGAAACTTGCAC (((..((....))..))) | -28 | 35.1
GCCCAGCGAAAGCGTGGC (((..((....))..))) | -23 | 62.4
GTGCCTGGAAACAAGCAC ((((.((....)).)))) | -24.6 | 42.7
GCGAAGGGAAACCTTCAC (.(((((....))))).) | -18.1 | 38.6
GGTGATGCGAAAGCAACC (((..(((....)))))) | -13.7 | 36.9
GTAAGTGGAAACACTTAC (((((((....))))))) | -45.2 | 55.4
GATCGGGGACCCGATC ((((((....)))))) | -45.9 | 63
GATCGGTTCCCCGATC ((((((....)))))) | -40 | 56.8
GTCTACCCGAAAGGGGAC (((..(((....)))))) | -13.8 | 36.2
GATCTAGGAGTAGATC ((((((....)))))) | -30.2 | 40.4
GATCGTCCCACGATC ((((((...)))))) | -38.5 | 57.6
GATCGCGAAAGCGATATC ((((((....)))..))) | -11.8 | 59.2
GTTCTAGGAAACTAGAGC (.(((((....))))).) | -24.7 | 35.6
GAAGTCGGAAACGGTTTC (((..((....))..))) | -8.25 | 28.4
GTCTTGGGAAACCAAGAC (((((((....))))))) | -46.4 | 62.1
GCGCTAGGAAACCAACGC (((.(.(....).).))) | -10.5 | 28.6

Sequence | folding enthalpy [1] [kcal/mol] | Tm [2] [°C]
GTGTTTGGAAACAAACGC (.(((((....))))).) | -32.3 | 51
GCATGCGGAAACGCACAC (..((((....))))..) | -9.47 | 27.7
GCGTGCGAAAGCAGCCGC ((((((....)))..))) | -19 | 55.2
GTGGTCGAAAGACTTCAC ((((((....)))..))) | -15.2 | 31.9
GGTCTCCGAAAGGAACC (((.(((....)))))) | -22.4 | 45.2
GATCACAACAGTGATC ((((((....)))))) | -41.7 | 58.7
GCCAATGGAAACGTTGGC (((((.(....).))))) | -49.3 | 53.7
GGCGCGGGAAACCGCACC ((.((((....)))).)) | -22.4 | 61.7
GGTGCCGGAAACGGCGTC (..((((....))))..) | -9.71 | 42.2
GACCGCGAAAGCGGCGTC ((((((....)))..))) | -9.59 | 51.3
CGCACGGAAACGTAGCG ((((((....))).))) | -30.4 | 53.8
GGTAAGCCGAAAGGCACC (((..(((....)))))) | -15.4 | 42
GATCGTAGGTACGATC ((((((....)))))) | -38.9 | 55.8
GATCACGCACGTGATC ((((((....)))))) | -40.5 | 68.9
GCCCCCCCGAAAGGGGGC (((..(((....)))))) | -11.2 | 65.2
GGTGCGGGAAACCACACC ((((.((....)).)))) | -54.3 | 51.1
GGCTCGGGAAACCGAACC ((.((((....)))).)) | -29.7 | 48.8
GCAAAGCGAAAGCGATGC (((..((....))..))) | -24.4 | 61.7
GCCACGCGAAAGCTCGGC (((..((....))..))) | -22 | 51.2
GGTATCGAAAGATGGACC ((((((....)))..))) | -15.2 | 28.9
GCACTGCGAAAGCACTGC (((.(((....))).))) | -28.1 | 44.4
GTCTGCGGAAACGCGGAC (((.(((....))).))) | -39.2 | 63.7
GATCATCGCTATGATC ((((((....)))))) | -38.8 | 47.2

Sequence | folding enthalpy [1] [kcal/mol] | Tm [2] [°C]
GGATTCGAAAGAACTCC ((((((....))).))) | -22 | 36
GATCGGACATCCGATC ((((((....)))))) | -38.7 | 55.3
GCGAACCCGAAAGGGCGC (((..(((....)))))) | -21.4 | 55.5
ACCGTGAAAACGGT (((((....))))) | -17 | 55.4
GAACTAGAAATAGTTC ((((((....)))))) | -29.3 | 42
GATCAACGCTTGATC ((((((...)))))) | -31.4 | 42
GGATGGTCGAAAGACTCC (((..(((....)))))) | -14.2 | 32.9
CGCGTCGGAAACGATGCG (((.(((....))).))) | -54.9 | 62.4
GTACGACGAAAGTCATAC (((.(((....))).))) | -19 | 39.4
GTTATACGAAAGTACAAC (((.(((....))).))) | -17.4 | 33.2
GTGGTCGAAAGACTACAC ((((((....)))..))) | -15.7 | 48.2
GACGACGAAAGTCTAGTC ((((((....)))..))) | -23.8 | 41.8
GAACTGGCGAAAGCCTTC (((..(((....)))))) | -6.15 | 19.7
GATCTAATGATAGATC ((((((....)))))) | -20.4 | 36.2
GCGGTCCCCGC ((((...)))) | -18 | 67.5
GATCCGCCTCGGATC ((((((...)))))) | -30 | 56.7
GGGTGTGGAAACGCACCC (((((.(....).))))) | -45.2 | 60
GGATGTGGAAACGCATTC (.(((.(....).))).) | -22.9 | 33.9
GATAGCGAAAGCTCTATC ((((((....)))..))) | -11.1 | 26.4
GCAAGCGAAAGCTACTGC ((((((....)))..))) | -13.2 | 37.3
GTGGGAGCGAAAGCTCAC (((..(((....)))))) | -19.2 | 62.9
GCATGGCGAAAGCAGTGC (((..((....))..))) | -19.7 | 56.5
GCGTGCGAAAGCAACCGC ((((((....)))..))) | -18.6 | 53.7

— the array DNA melting data of Ke et al. (doi:10.1101/2024.01.08.574731)
